From PubChem BioAssay
TRPC6 inhibitor – mouse TRPC6 channel inhibitors, primary screen, cell-based, HEK293, membrane potential dye; 310,000 compounds, 1.1% hits; ACh-evoked depolarization; stronger effect = lower value; B-score at 10 µM;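 active means B-score under library mean minus 3 SD, initial fluorescence not abnormally high, positive integrated signal ratio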;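 further: B-score derived from integrated fluorescence ratio over the kinetic read; more negative B-score means stronger inhibition of depolarization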
Target sequence (Q61143 whole entry, looked up): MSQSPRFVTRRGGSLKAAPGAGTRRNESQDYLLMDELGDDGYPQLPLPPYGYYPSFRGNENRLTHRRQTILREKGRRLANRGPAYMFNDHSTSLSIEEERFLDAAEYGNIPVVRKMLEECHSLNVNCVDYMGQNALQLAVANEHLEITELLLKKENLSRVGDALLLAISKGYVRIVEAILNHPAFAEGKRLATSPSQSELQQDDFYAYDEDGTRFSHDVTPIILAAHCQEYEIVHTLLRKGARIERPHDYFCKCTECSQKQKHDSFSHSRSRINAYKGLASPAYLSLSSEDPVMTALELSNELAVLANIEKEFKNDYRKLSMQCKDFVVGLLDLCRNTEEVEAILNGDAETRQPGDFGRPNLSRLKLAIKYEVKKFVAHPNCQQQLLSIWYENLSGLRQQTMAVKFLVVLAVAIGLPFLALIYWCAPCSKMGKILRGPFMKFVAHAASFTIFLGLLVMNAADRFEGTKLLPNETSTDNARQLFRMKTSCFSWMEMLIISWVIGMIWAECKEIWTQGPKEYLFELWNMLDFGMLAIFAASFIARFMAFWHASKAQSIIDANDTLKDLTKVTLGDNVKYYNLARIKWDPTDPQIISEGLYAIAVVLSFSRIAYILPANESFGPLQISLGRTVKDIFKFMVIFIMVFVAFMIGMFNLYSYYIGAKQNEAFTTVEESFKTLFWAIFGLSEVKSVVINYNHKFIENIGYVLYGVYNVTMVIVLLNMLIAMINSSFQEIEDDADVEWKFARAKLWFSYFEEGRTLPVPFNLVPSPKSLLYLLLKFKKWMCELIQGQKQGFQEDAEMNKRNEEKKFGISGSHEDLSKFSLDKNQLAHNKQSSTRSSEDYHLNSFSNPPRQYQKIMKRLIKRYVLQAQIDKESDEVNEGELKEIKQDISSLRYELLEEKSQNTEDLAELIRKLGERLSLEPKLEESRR
TRPC4 inh – inhibitors of mouse TRPC4 channel, primary screen, Fluo4 calcium, HEK293 TRPC4beta/mu-opioid cells. AID 2247, 2010. DAMGO-evoked Fluo4 calcium flux; stronger effect = lower value. B-score at 10 µM. Short transient receptor potential channel 4 (Mus musculus), Q9QUQ5. 300,000 compounds, 0.39% hits;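 active means B-score over 3 SD under the library average, no early fluorescence shift, positive overall ratio signal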
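System: stable TRPC4beta/mu-opioid receptor HEK293 cells; Dosing: single-point compound dosing; Measured by: Fluo4 Ca2+ flux fluorescence; Read-out basis: per-well B score of integrated baseline-normalized Fluo4 ratio.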
TRPC6 activator – mouse TRPC6 channel activators, primary screen, cell-based, HEK293, membrane potential dye. Short transient receptor potential channel 6 (Mus musculus), Q61143. HEK293-TRPC6 membrane potential dye fluorescence; stronger effect = higher value. B-score at 10 µM. 310,000 compounds, 0.13% hits. AID 2550, 2010;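 active means B-score of the integrated fluorescence ratio above library mean plus 3 SD, and starting fluorescence ratio within library mean plus 5 SD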;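 further: higher score means more depolarization so channel activation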
FID counter – compounds displacing fluorescent DNA intercalator, primary screen, artefact control for HCV NS3 helicase inhibitor project, biochemical, FID fluorescence. DNA fluorescent intercalator displacement. inhibition, % at 7.9 µM. 290,000 compounds, 0.17% hits. AID 1845, 2009; in the data active means inhibition above about 37%;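 further: 0% = vehicle and 100% = reference compound; higher means more ethidium bromide displaced from hairpin DNA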
TRPC4 act – activators of mouse TRPC4 channel, primary screen, Fluo4 calcium, HEK293 TRPC4beta/mu-opioid cells; 310,000 compounds, 0.49% hits; AID 2237, 2010; Fluo4 calcium fluorescence; stronger effect = higher value; B-score at 10 µM; Short transient receptor potential channel 4 (Mus musculus), Q9QUQ5;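 active means B-score above 5 SD of library B-scores, and initial fluorescence ratio not above library mean plus 5 SD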;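 further: positive B-score marks a calcium rise read as TRPC4 activation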
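System – HEK293 cells stably co-expressing mouse TRPC4beta and mu-opioid receptor · Signal – Fluo4 calcium-sensitive dye fluorescence, kinetic, 1 Hz baseline · Benchmarks – buffer (low) and maximal DAMGO (high) · Read-out – B score of integrated fluorescence ratio per well · Incubation – dye loading 45 min room temperature, 110 s kinetic read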
TRPC4 PAM – positive allosteric modulators of TRPC4, primary screen, cell-based, mouse TRPC4beta, HEK293 mu-opioid, Fluo-4 calcium. Short transient receptor potential channel 4 (Mus musculus), Q9QUQ5. DAMGO EC20, Fluo-4 Ca2+ flux; stronger effect = higher value. B-score at 10 µM. 310,000 compounds, 0.42% hits. AID 2227, 2009;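 active means B-score of calcium response area above 5 SD of library B-scores, with initial fluorescence ratio within 5 SD of library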;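 further: B-score of integrated fluorescence ratio over time as area under calcium response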
An asterisk follows results filed as active; i = inactive; . = no result shown. A selection: hits, their analogues and other compounds. The true share with any hit is near 2.3%.

SMILES	TRPC6 inhibitor	TRPC4 inh	TRPC6 activator	FID counter	TRPC4 act	TRPC4 PAM
CCC(=O)c1ccc(N2CCN(C(=O)c3ccccc3Br)CC2)c(F)c1	i	i	i	-32.6	i	28*
COc1ccccc1CNC(=O)CC(C)C	i	i	i	-9.1	i	i
CC(C)CNC(=O)COC(=O)C1c2ccccc2Oc2ccccc21	i	i	i	-26.9	i	i
Cc1ccc(C)c(N2CCN(CCCNC(=O)Cn3c(=O)c4cccn4c4cccnc43)CC2)c1	i	-5*	i	25.1	i	i
O=C(N/N=C/c1ccccc1[N+](=O)[O-])c1cnccn1	i	i	i	1.9	i	20*
CCCN(C(=O)COC(=O)C12CCC(=O)N1c1ccccc1S2)c1c(N)n(Cc2ccccc2)c(=O)[nH]c1=O (configuration not stated)	i	-7*	i	-48.2	55*	i
CC1=C(C(=O)OC(C)C)C(c2cn(-c3ccccc3)nc2-c2cccs2)NC(=O)N1 (configuration not stated)	i	i	i	-5.2	i	13*
O=C(C1CC1)N1CCc2[nH]c3ccccc3c2C1	i	i	i	-4.7	i	i
COc1cccc(C(=O)NCCC(=O)NCc2cc(=O)n(C)c(=O)n2C)c1	i	i	i	2.9	i	i
CCOC(=O)c1c(N2C(=O)Nc3ccccc3N2O)sc2c1CCCCC2	i	i	i	-29.9	i	i
Cc1ccc(N2CCN(C(=O)c3ccccc3F)CC2)c(C)c1	i	-7*	i	-23.8	i	i
CCN(CCO)Cc1csc2ccc(Br)cc12	i	i	i	1.8	i	18*
CCCCCc1ccc(OCCC[n+]2ccccc2)c(CCCCC)c1	i	i	i	44.5*	i	i
Oc1ccccc1-c1nc(NCc2ccco2)c2ccccc2n1	i	i	i	7.9	i	i
O=c1[nH]c(-c2ccccc2)nc(-c2ccccc2)c1Cl	i	i	i	.	i	i
CCCC(=O)Nc1nnc(S(=O)(=O)N(C)Cc2ccco2)s1	i	i	i	-13.8	i	i
O=c1c2ccccc2[nH]c(=S)n1CCN1CCN(Cc2ccccc2)CC1	i	-6*	i	0.8	i	i
CCCCN(C(=O)c1ccc2c(c1)OCO2)C1CCS(=O)(=O)C1 (configuration not stated)	i	i	i	.	i	i
COc1ccc(CN(C)C(=O)c2cnc(C)cn2)c(OC)c1OC	i	i	i	-9.5	i	i
CCN(c1ccccc1)S(=O)(=O)c1ccc(C(=O)N(CCCN(C)C)c2nc3cc4c(cc3s2)OCO4)cc1	i	i	i	29.9	168*	i
CCOc1ccc(-c2nc(CSCC(=O)NCc3ccco3)c(C)o2)cc1	i	i	12.5*	-29.4	i	i
O=C(Nc1ccc(S(=O)(=O)NCc2ccccc2)cc1)Nc1ccc2c(c1)OCO2	i	i	i	2.0	i	i
CN(C)CCNC(=O)c1cc(Sc2ccc(F)cc2)nc2ccccc12	i	i	i	26.4	i	31*
N=c1c2c(n(Cc3ccc(Cl)cc3)c3c1CCC3)CCC2	i	-7*	i	12.7	i	i
CN1CCN(C(=O)C23CC4CC(C)(CC(C)(C4)C2)C3)CC1	i	-6*	i	3.2	i	i
SMILES	TRPC6 inhibitor	TRPC4 inh	TRPC6 activator	FID counter	TRPC4 act	TRPC4 PAM
COc1ccc(-c2nnn(CC(=O)N(CC(=O)NC3CCCC3)c3ccccc3F)n2)cc1OC	i	i	i	-34.4	i	i
CN(CCC(=O)Nc1ccc(Cl)cc1)Cc1ccccc1	i	i	i	6.8	126*	i
CC1(C)C2CCC1(CS(=O)(=O)NCc1ccc(Cl)cc1Cl)C(=O)C2 (configuration not stated)	i	i	i	-36.1	i	i
CN(C)C(CNC(=O)c1ccc(C2SCCS2)cc1)c1ccccc1 (configuration not stated)	i	-5*	i	2.4	i	i
COC(=O)c1cc(-c2ccc(Cl)cc2)n[nH]1	i	i	i	-3.3	i	i
CCN(c1ccccc1)S(=O)(=O)c1ccc(C(=O)N(CCCN(C)C)c2nc3c(C)cccc3s2)cc1	i	i	i	37.3*	i	i
